Data reported in ChEMBL document CHEMBL1145022, “Hydantoin-substituted 4,6-dichloroindole-2-carboxylic acids as ligands with high affinity for the glycine binding site of the NMDA receptor” (J Med Chem, 2003).
Calls of active or inactive are those of the source. No cut-off for these calls is given here.

Key:
[1] = Partition coefficient (logP); format: physicochemical; conditions: octanol/water
Procedure, shortened: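 Potentiometric titration in n-octanol/water; each Log P value is the mean of at least three independent experiments.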

[2] = target: T1, Sodium channel alpha subunits; brain (Types I, II, III) (Rattus norvegicus) (UniProt P04775+P04774+P08104); assay: Inhibition of [3H]batrachotoxin binding to rat brain sodium channels at 0.1 uM
T1 sequence (P04775 whole entry, looked up, other chains not shown): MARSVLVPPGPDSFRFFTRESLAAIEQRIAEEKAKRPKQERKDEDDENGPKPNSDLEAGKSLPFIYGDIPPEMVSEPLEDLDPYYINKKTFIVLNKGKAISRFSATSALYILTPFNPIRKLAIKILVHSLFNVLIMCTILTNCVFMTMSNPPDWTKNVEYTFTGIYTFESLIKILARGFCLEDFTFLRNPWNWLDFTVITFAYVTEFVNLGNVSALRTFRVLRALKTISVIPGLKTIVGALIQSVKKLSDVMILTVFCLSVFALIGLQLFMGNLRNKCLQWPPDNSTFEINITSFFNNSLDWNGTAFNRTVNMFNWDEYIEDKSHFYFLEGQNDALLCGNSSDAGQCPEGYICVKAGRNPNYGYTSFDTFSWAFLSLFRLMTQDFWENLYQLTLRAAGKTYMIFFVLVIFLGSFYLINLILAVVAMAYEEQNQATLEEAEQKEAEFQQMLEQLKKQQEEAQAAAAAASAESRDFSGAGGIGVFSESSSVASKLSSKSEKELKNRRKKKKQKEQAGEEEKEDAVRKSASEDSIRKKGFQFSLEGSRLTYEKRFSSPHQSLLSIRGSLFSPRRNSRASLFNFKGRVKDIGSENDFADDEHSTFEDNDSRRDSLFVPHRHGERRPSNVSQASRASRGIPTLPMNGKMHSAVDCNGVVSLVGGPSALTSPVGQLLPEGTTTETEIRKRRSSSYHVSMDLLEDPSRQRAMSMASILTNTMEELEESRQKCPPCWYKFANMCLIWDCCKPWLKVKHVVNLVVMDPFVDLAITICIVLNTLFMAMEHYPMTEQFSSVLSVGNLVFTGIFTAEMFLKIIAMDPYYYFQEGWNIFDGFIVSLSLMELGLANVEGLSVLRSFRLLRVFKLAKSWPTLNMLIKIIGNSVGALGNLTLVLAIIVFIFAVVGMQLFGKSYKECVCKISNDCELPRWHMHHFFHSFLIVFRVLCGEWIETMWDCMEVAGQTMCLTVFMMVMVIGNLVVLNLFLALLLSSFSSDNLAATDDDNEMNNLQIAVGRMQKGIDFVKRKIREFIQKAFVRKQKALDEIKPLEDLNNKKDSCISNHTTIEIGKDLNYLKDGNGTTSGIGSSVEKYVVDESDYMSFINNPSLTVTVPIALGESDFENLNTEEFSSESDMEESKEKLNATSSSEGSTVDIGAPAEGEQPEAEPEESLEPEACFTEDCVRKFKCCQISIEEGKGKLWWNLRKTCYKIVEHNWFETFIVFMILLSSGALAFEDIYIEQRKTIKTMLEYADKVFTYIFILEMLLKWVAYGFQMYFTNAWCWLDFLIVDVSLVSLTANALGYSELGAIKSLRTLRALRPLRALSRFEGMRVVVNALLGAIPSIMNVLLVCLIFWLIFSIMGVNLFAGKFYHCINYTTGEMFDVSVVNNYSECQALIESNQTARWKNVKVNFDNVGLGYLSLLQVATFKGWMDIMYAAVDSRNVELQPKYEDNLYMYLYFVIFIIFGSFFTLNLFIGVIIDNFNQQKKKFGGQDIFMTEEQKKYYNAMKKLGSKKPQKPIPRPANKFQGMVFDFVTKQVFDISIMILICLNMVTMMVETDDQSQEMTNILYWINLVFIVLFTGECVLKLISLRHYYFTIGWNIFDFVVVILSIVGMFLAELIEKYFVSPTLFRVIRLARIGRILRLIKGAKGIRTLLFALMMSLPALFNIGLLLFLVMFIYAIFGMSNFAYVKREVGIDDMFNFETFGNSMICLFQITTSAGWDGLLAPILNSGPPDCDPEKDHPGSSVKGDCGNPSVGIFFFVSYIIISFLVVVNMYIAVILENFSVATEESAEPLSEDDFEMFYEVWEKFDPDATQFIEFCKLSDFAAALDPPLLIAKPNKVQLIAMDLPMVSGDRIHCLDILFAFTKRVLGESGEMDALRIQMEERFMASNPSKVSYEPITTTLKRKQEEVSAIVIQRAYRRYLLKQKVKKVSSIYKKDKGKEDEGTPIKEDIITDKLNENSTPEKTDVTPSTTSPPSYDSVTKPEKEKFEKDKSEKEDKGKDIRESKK
T1 sequence (P08104 whole entry, looked up, other chains not shown): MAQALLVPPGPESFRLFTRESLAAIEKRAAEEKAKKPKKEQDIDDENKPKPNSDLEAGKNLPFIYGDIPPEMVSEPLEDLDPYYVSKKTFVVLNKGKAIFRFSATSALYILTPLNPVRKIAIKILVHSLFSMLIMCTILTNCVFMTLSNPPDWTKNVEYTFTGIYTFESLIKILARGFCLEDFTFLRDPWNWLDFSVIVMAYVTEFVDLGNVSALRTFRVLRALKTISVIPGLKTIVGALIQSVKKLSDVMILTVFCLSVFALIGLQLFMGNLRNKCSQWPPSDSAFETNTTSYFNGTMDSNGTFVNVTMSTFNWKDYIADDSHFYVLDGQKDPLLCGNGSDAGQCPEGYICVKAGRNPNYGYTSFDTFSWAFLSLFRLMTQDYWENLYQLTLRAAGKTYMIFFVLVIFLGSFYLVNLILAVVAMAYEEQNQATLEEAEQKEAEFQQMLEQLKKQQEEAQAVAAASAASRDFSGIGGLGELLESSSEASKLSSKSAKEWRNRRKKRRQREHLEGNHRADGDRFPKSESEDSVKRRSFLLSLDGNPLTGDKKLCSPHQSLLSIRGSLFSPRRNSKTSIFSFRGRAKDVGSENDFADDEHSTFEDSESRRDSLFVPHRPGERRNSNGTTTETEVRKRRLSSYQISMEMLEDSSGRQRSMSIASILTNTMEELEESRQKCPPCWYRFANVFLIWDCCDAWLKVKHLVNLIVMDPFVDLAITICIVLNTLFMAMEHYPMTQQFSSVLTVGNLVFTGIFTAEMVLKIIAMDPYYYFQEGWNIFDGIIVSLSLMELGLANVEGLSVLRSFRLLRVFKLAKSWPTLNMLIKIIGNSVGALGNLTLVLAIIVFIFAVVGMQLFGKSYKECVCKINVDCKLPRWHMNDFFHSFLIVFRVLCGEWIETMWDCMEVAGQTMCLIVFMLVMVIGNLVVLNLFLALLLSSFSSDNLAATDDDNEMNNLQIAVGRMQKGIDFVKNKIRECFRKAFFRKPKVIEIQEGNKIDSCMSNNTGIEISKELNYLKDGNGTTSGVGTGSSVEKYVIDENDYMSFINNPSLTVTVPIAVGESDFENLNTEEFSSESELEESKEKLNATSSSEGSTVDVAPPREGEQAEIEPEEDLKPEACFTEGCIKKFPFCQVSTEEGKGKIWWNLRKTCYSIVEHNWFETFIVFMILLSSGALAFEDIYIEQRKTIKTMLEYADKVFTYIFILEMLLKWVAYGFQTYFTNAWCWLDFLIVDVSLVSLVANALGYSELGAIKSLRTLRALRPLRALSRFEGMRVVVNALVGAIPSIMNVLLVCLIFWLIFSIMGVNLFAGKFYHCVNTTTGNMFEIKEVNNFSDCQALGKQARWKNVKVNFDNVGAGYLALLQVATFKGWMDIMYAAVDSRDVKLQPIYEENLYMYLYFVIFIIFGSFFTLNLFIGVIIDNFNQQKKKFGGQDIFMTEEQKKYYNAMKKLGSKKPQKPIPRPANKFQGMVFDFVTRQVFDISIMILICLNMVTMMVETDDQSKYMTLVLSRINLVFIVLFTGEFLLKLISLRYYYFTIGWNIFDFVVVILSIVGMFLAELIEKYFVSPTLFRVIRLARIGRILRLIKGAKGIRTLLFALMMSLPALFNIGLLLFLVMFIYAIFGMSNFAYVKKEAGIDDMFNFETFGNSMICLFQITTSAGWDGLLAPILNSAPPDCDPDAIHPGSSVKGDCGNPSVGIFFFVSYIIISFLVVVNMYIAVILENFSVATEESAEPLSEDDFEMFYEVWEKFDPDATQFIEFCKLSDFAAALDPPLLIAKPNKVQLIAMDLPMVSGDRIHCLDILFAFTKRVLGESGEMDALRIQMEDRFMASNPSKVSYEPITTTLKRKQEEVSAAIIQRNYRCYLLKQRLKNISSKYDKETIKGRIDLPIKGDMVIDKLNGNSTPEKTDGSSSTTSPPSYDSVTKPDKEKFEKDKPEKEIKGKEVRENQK

[3] = target: T1, Sodium channel alpha subunits; brain (Types I, II, III) (Rattus norvegicus); assay: Inhibition of [3H]batrachotoxin binding to rat brain sodium channels at 1 uM
[4] = target: T1, Sodium channel alpha subunits; brain (Types I, II, III) (Rattus norvegicus); assay: Inhibition of [3H]batrachotoxin binding to rat brain sodium channels at 10 uM
[5] = target: T1, Sodium channel alpha subunits; brain (Types I, II, III) (Rattus norvegicus); assay: Affinity for sodium channel site 2 up to 10 uM; Inactive; format: protein assay

| SMILES | logP [1] | other results |
| --- | --- | --- |
| O=C(NCc1c(C(=O)O)[nH]c2cc(Cl)cc(Cl)c12)Nc1ccccc1 | 2.83 | – |
| CC(C)C1C(=O)N(c2ccccc2)C(=O)N1Cc1c(C(=O)O)[nH]c2cc(Cl)cc(Cl)c12 (stereo not drawn) | – | inhibition [2]: 11%; inhibition [3]: 8%; inhibition [4]: 29% |
| O=C(O)c1[nH]c2cc(Cl)cc(Cl)c2c1CNS(=O)(=O)c1ccccc1 | 3.1 | – |
| O=C(O)c1[nH]c2cc(Cl)cc(Cl)c2c1CN1CC(=O)N(c2ccccc2)C1=O | 2.16 | IA [5]: inactive |
| O=C(NCc1c(C(=O)O)[nH]c2cc(Cl)cc(Cl)c12)c1ccccc1 | 2.36 | – |
